Laboratory results taken from ChEMBL document CHEMBL1255255, “Highly variable penicillin resistance determinants PBP 2x, PBP 2b, and PBP 1a in isolates of two Streptococcus pneumoniae clonal groups, Poland 23F-16 and Poland 6B-20” (2008).
Numbering of substitutions follows the chain as printed. ≈ marks a conversion by molar mass, not a printed value. Calls of active or inactive are those of the source. The rule behind the calls is not given here.

Experiments:
[1] = target: T1, Penicillin-binding protein 2x (Streptococcus pneumoniae serotype 4 (strain ATCC BAA-334 / TIGR4)) (UniProt P14677); experiment: Binding affinity to PBP 2x in Streptococcus pneumoniae isolate k-421 at 1.1 ng/ml to 1.1 ug /ml
T1 sequence (whole entry): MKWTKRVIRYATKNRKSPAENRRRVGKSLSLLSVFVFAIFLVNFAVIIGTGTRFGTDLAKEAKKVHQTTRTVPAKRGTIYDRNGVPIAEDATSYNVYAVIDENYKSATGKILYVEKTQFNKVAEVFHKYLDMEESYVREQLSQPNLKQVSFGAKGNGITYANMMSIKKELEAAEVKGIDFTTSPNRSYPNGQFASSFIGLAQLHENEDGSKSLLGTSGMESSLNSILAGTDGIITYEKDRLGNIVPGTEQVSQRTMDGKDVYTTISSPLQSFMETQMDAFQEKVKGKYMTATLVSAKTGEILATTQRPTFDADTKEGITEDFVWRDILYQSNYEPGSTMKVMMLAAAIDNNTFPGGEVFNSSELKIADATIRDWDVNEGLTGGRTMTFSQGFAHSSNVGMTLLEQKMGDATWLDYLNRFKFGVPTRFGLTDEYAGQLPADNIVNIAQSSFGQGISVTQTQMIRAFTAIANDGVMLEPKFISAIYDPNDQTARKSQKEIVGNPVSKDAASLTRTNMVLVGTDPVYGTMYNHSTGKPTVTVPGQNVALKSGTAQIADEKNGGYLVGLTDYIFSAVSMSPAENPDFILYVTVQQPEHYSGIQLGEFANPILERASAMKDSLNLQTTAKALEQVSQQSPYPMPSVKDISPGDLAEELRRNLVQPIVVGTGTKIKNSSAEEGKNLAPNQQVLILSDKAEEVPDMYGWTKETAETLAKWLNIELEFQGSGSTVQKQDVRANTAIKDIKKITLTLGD
How it was run: (§1)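 Cells grown at 37°C without aeration in C medium with 0.2% yeast extract, monitored by nephelometry, harvested at 80 to 100 nephelometry units and resuspended in 20 mM sodium phosphate (pH 7.2) with 0.2% Triton X-100. Lysate aliquots labeled with decreasing Bocillin FL (1.1, 0.36, 0.11, 0.036 μg/ml, onward) for 30 min at 37°C. PBPs were resolved by SDS-PAGE (7.5% resolving gel) and read by fluorescence imaging.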

[2] = target: T1, Penicillin-binding protein 2x (Streptococcus pneumoniae serotype 4 (strain ATCC BAA-334 / TIGR4)); experiment: Binding affinity to PBP 2x in Streptococcus pneumoniae isolate 909 at 1.1 ng/ml to 1.1 ug /ml; how it was run: as §1
[3] = target: T2, Penicillin-binding protein 1A (Streptococcus pneumoniae serotype 4 (strain ATCC BAA-334 / TIGR4)) (UniProt Q04707); experiment: Binding affinity to PBP 1a in Streptococcus pneumoniae isolate k-637 at 1.1 ng/ml to 1.1 ug /ml; how it was run: as §1
T2 sequence (whole entry): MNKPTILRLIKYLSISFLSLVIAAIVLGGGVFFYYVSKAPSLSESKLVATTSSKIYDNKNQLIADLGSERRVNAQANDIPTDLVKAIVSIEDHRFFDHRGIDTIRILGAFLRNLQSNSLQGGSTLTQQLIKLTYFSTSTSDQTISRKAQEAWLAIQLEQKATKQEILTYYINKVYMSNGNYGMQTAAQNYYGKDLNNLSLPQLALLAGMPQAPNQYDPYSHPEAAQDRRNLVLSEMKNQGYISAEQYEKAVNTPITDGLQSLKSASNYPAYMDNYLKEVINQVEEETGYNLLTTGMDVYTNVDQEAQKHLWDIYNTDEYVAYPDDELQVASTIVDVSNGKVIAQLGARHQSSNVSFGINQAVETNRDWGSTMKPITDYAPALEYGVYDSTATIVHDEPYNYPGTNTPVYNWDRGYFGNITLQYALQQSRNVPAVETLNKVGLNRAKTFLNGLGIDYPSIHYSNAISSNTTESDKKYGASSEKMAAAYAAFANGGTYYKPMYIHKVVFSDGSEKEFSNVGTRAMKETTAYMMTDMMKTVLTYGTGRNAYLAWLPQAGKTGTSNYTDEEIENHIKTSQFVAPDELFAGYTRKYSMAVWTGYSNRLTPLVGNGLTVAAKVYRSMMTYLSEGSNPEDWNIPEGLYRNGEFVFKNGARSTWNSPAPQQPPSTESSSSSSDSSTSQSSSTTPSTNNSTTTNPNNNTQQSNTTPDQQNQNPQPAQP

[4] = target: T3, Penicillin-binding protein 2X (Streptococcus pneumoniae R6) (UniProt P59676); experiment: Binding affinity to PBP 2x in Streptococcus pneumoniae R6 at 1.1 ng/ml to 1.1 ug /ml; how it was run: as §1
T3 sequence (whole entry): T1 sequence (whole entry) with T385M

Streptococcus pneumoniae [5] = experiment: Antimicrobial activity against Streptococcus pneumoniae isolate 909 obtained from bronchoalveolar lavage fluid of patient; assay type: functional; details: isolate 909, Lung
Streptococcus pneumoniae [6] = experiment: Antimicrobial activity against Streptococcus pneumoniae isolate 2907 obtained from sinusitis of patient; assay type: functional
Streptococcus pneumoniae [7] = experiment: Antimicrobial activity against Streptococcus pneumoniae isolate 657 obtained from sputum of patient; assay type: functional
Streptococcus pneumoniae [8] = experiment: Antimicrobial activity against Streptococcus pneumoniae ATCC BAA-343; assay type: functional
Streptococcus pneumoniae [9] = experiment: Antimicrobial activity against Streptococcus pneumoniae ATCC BAA-612; assay type: functional
Streptococcus pneumoniae [10] = experiment: Antimicrobial activity against Streptococcus pneumoniae isolate k-585 obtained from bronchoalveolar lavage fluid of patient; assay type: functional; details: isolate k-585, Lung
Streptococcus pneumoniae [11] = experiment: Antimicrobial activity against Streptococcus pneumoniae isolate 187 obtained from bronchoalveolar lavage fluid of patient; assay type: functional; details: isolate 187, Lung
Streptococcus pneumoniae [12] = experiment: Antimicrobial activity against Streptococcus pneumoniae isolate 4134 obtained from sputum of patient; assay type: functional
Streptococcus pneumoniae [13] = experiment: Antimicrobial activity against Streptococcus pneumoniae isolate 2904 obtained from blood of patient; assay type: functional
Streptococcus pneumoniae [14] = experiment: Antimicrobial activity against Streptococcus pneumoniae isolate 40 obtained from blood of patient; assay type: functional
Streptococcus pneumoniae [15] = experiment: Antimicrobial activity against Streptococcus pneumoniae isolate k-598 obtained from bronchoalveolar lavage fluid of patient; assay type: functional; details: Lung
Streptococcus pneumoniae [16] = experiment: Antimicrobial activity against Streptococcus pneumoniae isolate k-421 obtained from ear of patient; assay type: functional
Streptococcus pneumoniae [17] = experiment: Antimicrobial activity against Streptococcus pneumoniae isolate k-637 obtained from CSF of patient; assay type: functional

Row | Activity [1] | Activity [2] | Activity [3] | Activity [4] | Compound | MIC (Streptococcus pneumoniae [5]) [µg/mL] | MIC (Streptococcus pneumoniae [6]) [µg/mL] | MIC (Streptococcus pneumoniae [7]) [µg/mL] | MIC (Streptococcus pneumoniae [8]) [µg/mL] | MIC (Streptococcus pneumoniae [9]) [µg/mL] | MIC (Streptococcus pneumoniae [10]) [µg/mL] | MIC (Streptococcus pneumoniae [11]) [µg/mL] | MIC (Streptococcus pneumoniae [12]) [µg/mL] | MIC (Streptococcus pneumoniae [13]) [µg/mL] | MIC (Streptococcus pneumoniae [14]) [µg/mL] | MIC (Streptococcus pneumoniae [15]) [µg/mL] | MIC (Streptococcus pneumoniae [16]) [µg/mL] | MIC (Streptococcus pneumoniae [17]) [µg/mL]
1 | inactive | inactive | Active | inactive | Cc1cc(C)n2c1C=C1C=CC(CCC(=O)Nc3ccc(OCC(=O)N[C@@H]4C(=O)N5[C@@H]4SC(C)(C)[C@@H]5C(=O)O)cc3)=[N+]1[B-]2(F)F |  |  |  |  |  |  |  |  |  |  |  |  | 
2 |  |  |  |  | CC1(C)S[C@@H]2[C@H](NC(=O)[C@H](N)c3ccc(O)cc3)C(=O)N2[C@H]1C(=O)O [AMOXICILLIN] | 8 (≈ 21.9 µM) | 0.25 (≈ 0.684 µM) | 0.06 (≈ 0.164 µM) | 2 (≈ 5.47 µM) | 0.12 (≈ 0.328 µM) | 4 (≈ 10.9 µM) | 16 (≈ 43.8 µM) | 1 (≈ 2.74 µM) | 2 (≈ 5.47 µM) | 8 (≈ 21.9 µM) | 16 (≈ 43.8 µM) | 2 (≈ 5.47 µM) | 2 (≈ 5.47 µM)
3 |  |  |  |  | CO/N=C(\C(=O)N[C@@H]1C(=O)N2C(C(=O)[O-])=C(C[N+]3(C)CCCC3)CS[C@H]12)c1csc(N)n1 [CEFEPIME] | 1 (≈ 2.08 µM) | 0.25 (≈ 0.52 µM) | 0.06 (≈ 0.125 µM) | 4 (≈ 8.32 µM) | 0.25 (≈ 0.52 µM) | 1 (≈ 2.08 µM) | 2 (≈ 4.16 µM) | 1 (≈ 2.08 µM) | 1 (≈ 2.08 µM) | 1 (≈ 2.08 µM) | 8 (≈ 16.6 µM) | 1 (≈ 2.08 µM) | 2 (≈ 4.16 µM)
4 |  |  |  |  | CO/N=C(\C(=O)N[C@@H]1C(=O)N2C(C(=O)O)=C(COC(C)=O)CS[C@H]12)c1csc(N)n1 [CEFOTAXIME] | 2 (≈ 4.39 µM) | 0.25 (≈ 0.549 µM) | 0.06 (≈ 0.132 µM) | 4 (≈ 8.78 µM) | 0.06 (≈ 0.132 µM) | 1 (≈ 2.2 µM) | 8 (≈ 17.6 µM) | 0.5 (≈ 1.1 µM) | 4 (≈ 8.78 µM) | 4 (≈ 8.78 µM) | 16 (≈ 35.1 µM) | 2 (≈ 4.39 µM) | 1 (≈ 2.2 µM)
5 |  |  |  |  | CO/N=C(\C(=O)N[C@@H]1C(=O)N2C(C(=O)O)=C(CSc3nc(=O)c(O)nn3C)CS[C@H]12)c1csc(N)n1 [CEFTRIAXONE] | 1 (≈ 1.8 µM) | 0.25 (≈ 0.451 µM) | 0.06 (≈ 0.108 µM) | 4 (≈ 7.21 µM) | 0.06 (≈ 0.108 µM) | 0.25 (≈ 0.451 µM) | 4 (≈ 7.21 µM) | 0.25 (≈ 0.451 µM) | 2 (≈ 3.61 µM) | 4 (≈ 7.21 µM) | 4 (≈ 7.21 µM) | 1 (≈ 1.8 µM) | 0.5 (≈ 0.902 µM)
6 |  |  |  |  | CO/N=C(\C(=O)N[C@@H]1C(=O)N2C(C(=O)O)=C(COC(N)=O)CS[C@H]12)c1ccco1 [CEFUROXIME] | 8 (≈ 18.9 µM) | 0.25 (≈ 0.589 µM) | 0.12 (≈ 0.283 µM) | 8 (≈ 18.9 µM) | 0.12 (≈ 0.283 µM) | 2 (≈ 4.71 µM) | > 32 | 2 (≈ 4.71 µM) | 16 (≈ 37.7 µM) | 32 (≈ 75.4 µM) | > 32 | 2 (≈ 4.71 µM) | 4 (≈ 9.43 µM)
7 |  |  |  |  | C[C@@H](O)[C@H]1C(=O)N2C(C(=O)O)=C(S[C@@H]3CN[C@H](C(=O)N(C)C)C3)[C@H](C)[C@H]12 [MEROPENEM] | 0.25 (≈ 0.652 µM) | 0.12 (≈ 0.313 µM) | 0.06 (≈ 0.156 µM) | 0.5 (≈ 1.3 µM) | 0.06 (≈ 0.156 µM) | 0.25 (≈ 0.652 µM) | 0.5 (≈ 1.3 µM) | 0.25 (≈ 0.652 µM) | 0.5 (≈ 1.3 µM) | 0.5 (≈ 1.3 µM) | 0.5 (≈ 1.3 µM) | 0.25 (≈ 0.652 µM) | 0.5 (≈ 1.3 µM)
8 |  |  |  |  | CC1(C)S[C@@H]2[C@H](NC(=O)Cc3ccccc3)C(=O)N2[C@H]1C(=O)O [PENICILLIN G] | 4 (≈ 12 µM) | 0.5 (≈ 1.5 µM) | 0.12 (≈ 0.359 µM) | 8 (≈ 23.9 µM) | 0.12 (≈ 0.359 µM) | 4 (≈ 12 µM) | 8 (≈ 23.9 µM) | 2 (≈ 5.98 µM) | 4 (≈ 12 µM) | 8 (≈ 23.9 µM) | 8 (≈ 23.9 µM) | 2 (≈ 5.98 µM) | 8 (≈ 23.9 µM)
